pIC50, pKd: −log10 of the molar value. Square brackets hold non-standard residues; d marks the D form. Peptide text beside a SMILES is read from it. * marks the point of attachment. Benzoyl(4-tBu) = CC(C)(C)c1ccc(C(=O)*)cc1; Lys(Et2) = CCN(CC)CCCC[C@H](N)C(=O)O
Key:
CBX2 = biological target: T1, CBX2 (Homo sapiens, UniProt Q14781); assay: TR-FRET competition assay, CBX2 chromodomain with UNC4195 tracer; assay type: binding
T1 sequence (Q14781 9-66): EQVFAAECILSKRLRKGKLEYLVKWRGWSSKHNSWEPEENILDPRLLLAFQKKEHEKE
How it was run: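 His-tagged protein, biotinylated tracer and TR-FRET reagent (Eu-streptavidin, anti-6X-His ULight antibody) premixed in 20 mM Tris pH 7.5, 150 mM NaCl, 0.05% Tween 20, 2 mM DTT. Added to plates pre-stamped from 10 mM DMSO stocks (100X). Shaken 1 min, spun 1000 x g 2 min, 1 h dark. DMSO and competitor full-column controls per plate. Follow-up used 10-point threefold dilutions and a four-parameter fit for IC50.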

CBX7 = biological target: T2, CBX7 (Homo sapiens, UniProt O95931); assay: TR-FRET competition assay, CBX7 chromodomain with UNC4195 tracer; assay type: binding
T2 sequence (O95931 8-62): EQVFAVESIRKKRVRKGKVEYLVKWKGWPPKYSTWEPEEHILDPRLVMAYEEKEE

MPP8 [1] = biological target: T3, MPP8 (Homo sapiens, UniProt Q99549); assay: TR-FRET competition assay, MPP8 chromodomain with H3K9me3 tracer; assay type: binding
T3 sequence (Q99549 55-116): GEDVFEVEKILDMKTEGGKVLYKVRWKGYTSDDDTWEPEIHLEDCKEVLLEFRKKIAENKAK
How it was run: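 His-tagged protein plus biotinylated tracer peptide with Eu-streptavidin and anti-6X-His ULight antibody, in 20 mM Tris pH 7.5, 150 mM NaCl, 0.05% Tween 20, 2 mM DTT; 10 µL total. Test compound: 16-point threefold dilution in buffer, in triplicate. Mixed, centrifuged, equilibrated 1 h in the dark, then read. Percent inhibition relative to DMSO (0%) and 100 µM competitor (100%); four-parameter fit gives IC50.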

CBX5 = CBX5 (Homo sapiens, UniProt P45973); settings: affinity of CBX5 for H3K9me3; cited from earlier work
Sequence of CBX5 (P45973 18-75): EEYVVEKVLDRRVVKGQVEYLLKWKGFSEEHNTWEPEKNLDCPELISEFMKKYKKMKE

MPP8 [2] = biological target: T3, MPP8; settings: MPP8 binding the tracer peptide H3K9me3; cited from earlier work

pIC50 (CBX2) | inhibition (CBX2; single-dose 25 µM, pilot screen in duplicate, 100% = 100 µM UNC3866) | pIC50 (CBX7) | pIC50 (MPP8 [1]) | Compound | pKd (CBX5) | affinity (MPP8 [2])
5.82 | 100% | 7.22 | 6.00 | CCN(CC)CCCC[C@H](NC(=O)[C@H](CC(C)C)NC(=O)[C@H](C)NC(=O)[C@H](Cc1ccccc1)NC(=O)c1ccc(C(C)(C)C)cc1)C(=O)N[C@@H](CO)C(=O)OC [UNC3866] ({Benzoyl(4-tBu)}-FAL[Lys(Et2)]S-OMe) | – | –
– | – | – | – | ARTKQTARK(Me3)STGGKAPRKQL-K(Biotin)-NH2 [H3K9me3] | ~4.52 | sub-micromolar

From paper PMC6586500 (SLAS discovery : advancing life sciences R & D, 2019)
